Experiments:
[1] = test system: U87, T98 and bEnd.3 cells; assay: PrestoBlue cell viability screen, cell line not given; type: cell-based; conditions: BEND3, 120 h
Method in brief: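 bEnd.3 cells, grown in DMEM with 10% FBS and 2 mM L-glutamine, seeded at 1 × 10^4 per well. After 48 h at 37 °C/5% CO2 the medium was replaced and 20× compound dilutions in DMEM added (3–30 μM 3-point or 0.03–30 μM semi-log 7-point). DMSO 0.1% v/v served as untreated control. After 5 d, PrestoBlue was added for 60–90 min (ex 540/em 590 nm). EC50 came from a four-parameter logistic fit, minimum constrained to zero, normalised to untreated cells.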

[2] = test system: T98 cells; assay: PrestoBlue dose–response cell viability assay, 5 d; type: cell-based, human; conditions: T98 versus U87 and bEnd.3, 3-point screen
[3] = target: LCK (Homo sapiens, UniProt P06239); assay: Z′-LYTE kinase inhibition; type: biochemical; conditions: 3-point dose–response (0.1, 1, 10 μM), ATP Km app
LCK, sequence (P06239 whole entry): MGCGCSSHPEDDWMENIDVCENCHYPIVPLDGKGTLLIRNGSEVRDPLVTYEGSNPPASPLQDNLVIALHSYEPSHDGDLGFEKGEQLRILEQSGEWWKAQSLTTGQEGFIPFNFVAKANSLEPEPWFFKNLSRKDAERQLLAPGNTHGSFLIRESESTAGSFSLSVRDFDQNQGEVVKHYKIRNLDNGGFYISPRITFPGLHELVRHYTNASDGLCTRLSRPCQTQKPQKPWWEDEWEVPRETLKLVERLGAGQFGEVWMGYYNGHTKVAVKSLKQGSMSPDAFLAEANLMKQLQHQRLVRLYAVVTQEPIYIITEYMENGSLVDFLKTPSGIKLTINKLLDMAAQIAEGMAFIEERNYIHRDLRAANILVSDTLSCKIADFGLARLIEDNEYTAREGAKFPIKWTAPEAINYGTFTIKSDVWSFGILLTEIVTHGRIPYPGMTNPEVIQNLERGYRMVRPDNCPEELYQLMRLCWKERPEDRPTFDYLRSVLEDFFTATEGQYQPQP
Method in brief: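 Z′-LYTE FRET assay: a peptide substrate tagged with a FRET pair, with protease cleavage distinguishing phospho from non-phospho peptide, read ratiometrically. Wild-type kinase was tested at 0.1, 1 and 10 μM in duplicate, with 1% DMSO and ATP at apparent Km. 100% inhibition was set without ATP; 0% used a synthetically phosphorylated substrate peptide. IC50 came from the dose-response curve.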

[4] = test system: U87 cells; assay: PrestoBlue dose–response cell viability assay, 5 d; type: cell-based, human; conditions: U87, 3-point screen

Row | Compound | antiproliferative selectivity profile [2] | further results
1 | CC1CCN(CC#Cc2nn(CC3CCCC3)c3ncnc(N)c23)CC1 [A3] | – | EC50 [1]: < 30000 nM
2 | CNc1ncc2c(C#CCN3CCCCCC3)nn(CC3CCCC3)c2n1 [B21] | selective antiproliferative profile against the T98 cell line | –
3 | CN(C)C1CCN(CC#Cc2nn(C3CCCC3)c3nc(NCc4ccccc4)ncc23)C1 (stereo not shown) [B58, N-Benzyl-1-cyclopentyl-3-(3-(3-(dimethylamino)pyrrolidine-1-yl)prop-1-yn-1-yl)-1H-pyrazolo[3,4-d]pyrimidin-6-amine] | – | IC50 [3]: 2270 nM
4 | CNc1ncc2c(C#CCN3CCC(NC(C)=O)CC3)nn(CC3CCCC3)c2n1 [B16] | selective antiproliferative profile against the T98 cell line | –
5 | CCOC(=O)C1CCN(CC#Cc2nn(CC3CCCC3)c3nc(NC)ncc23)CC1 [B22] | selective antiproliferative profile against the T98 cell line | –
6 | CCOC(=O)N1CCN(CC#Cc2nn(CC3CCCC3)c3nc(NC)ncc23)CC1 [B23] | selective antiproliferative profile against the T98 cell line | –
7 | Cn1nnc2c(C(N)=O)ncn2c1=O [TMZ, temozolomide] | – | antiproliferative activity [4]: some level of antiproliferative activity

— publication PMC10718585 (RSC Medicinal Chemistry, 2023)
